Compound activity deposited in PubChem by Broad Institute.
The sample as a whole holds a higher share of hits than the screen did.
T cruzi growth-1 = inhibitors of T. cruzi proliferation; inhibition, % at 8.34 µM; 77,000 tested, 5.9% active; T. cruzi beta-gal in NIH3T3, GalScreen luminescence, 90 h;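 active = mean inhibition above about 93%, with at least 55% of replicates each passing it, limit read from the data, passing the limit was not always enough; inconclusive = only one of those two conditions holds; inactive = neither condition holds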
GASC1 inh = blocks human GASC-1 (KDM4C) demethylase activity. 96,000 tested, 0.15% active. GST-KDM4C 2-372, H3K9me3 peptide, LANCE TR-FRET. inhibition, % at 12.5 µM. Q9H3R0;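 active = mean replicate inhibition above about 25%, with at least 55% of replicates also reaching it, limit read from the data, passing the limit was not always enough; inconclusive = only one of those two conditions met; inactive = neither condition met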
Target sequence (Q9H3R0 2-372 limits assumed): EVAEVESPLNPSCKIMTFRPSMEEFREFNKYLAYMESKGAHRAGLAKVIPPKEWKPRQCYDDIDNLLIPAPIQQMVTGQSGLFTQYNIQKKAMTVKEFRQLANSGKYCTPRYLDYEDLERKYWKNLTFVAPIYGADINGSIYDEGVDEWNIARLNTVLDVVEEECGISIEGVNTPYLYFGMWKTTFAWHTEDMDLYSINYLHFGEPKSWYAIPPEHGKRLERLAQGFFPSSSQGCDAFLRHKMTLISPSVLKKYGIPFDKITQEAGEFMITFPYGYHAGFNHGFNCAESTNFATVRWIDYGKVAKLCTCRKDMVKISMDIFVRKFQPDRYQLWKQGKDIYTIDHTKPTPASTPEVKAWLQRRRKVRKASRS
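System – N-terminal GST-fused human GASC-1 (KDM4C) fragment, residues 2-372 · Input – enzyme final amount 10 nM · Technique – LANCE TR-FRET, Eu antibody, ULight-streptavidin, EDTA, ex 340 nm, em 618/671 nm · Medium – HEPES buffer, pH 7.5, plus ascorbate · Incubation – enzyme reaction 30 min, then detection 60 min, both room temperature · Reagent – H3K9me3 peptide with Fe(II)/2OG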
IDH1 mut inh = blocks human IDH1 R132H reductase activity. AID 624101. inhibition, % at 10 µM. diaphorase/resazurin fluorescence, 60 min. O75874. 70,000 tested, 0.18% active; in the data active = inhibition above about 34%; inconclusive = no clear call, values can overlap the other calls; inactive = below about 11%;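 note: 0% = DMSO and 100% = no enzyme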
T cruzi growth-2 = inhibitors of T. cruzi proliferation | shares compounds with T cruzi growth-1 | T. cruzi beta-gal in NIH3T3, GalScreen luminescence, 90 h | inhibition, % at 8.35 µM | 5,600 tested, 72% active | AID 651739;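 active = mean replicate inhibition above about 95% and at least 55% of replicates individually reaching it, limit read from the data; inconclusive = only one of the two criteria is met; inactive = neither criterion is met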
T cruzi growth-3 = blocks T. cruzi growth in NIH3T3 host cells | shares compounds with T cruzi growth-1 | T. cruzi beta-gal in NIH3T3, GalScreen luminescence, 90 h | inhibition, % at 2.09 µM | 5,600 tested, 21% active;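 active = mean inhibition above about 95%, with at least 55% of replicates also reaching it, limit read from the data; inconclusive = meets just one of the two conditions; inactive = meets neither condition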;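 note: plate controls were neutral control median for no effect and positive control median for full effect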
3T3 cytotox = kills mouse NIH/3T3 fibroblasts | shares compounds with T cruzi growth-1 | NIH/3T3 viability, CellTiter-Glo ATP luminescence, 90 h | cytotoxicity (signal decrease), % at 8.35 µM | 5,600 tested, 14% active | AID 651742;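 active = mean signal decrease across replicates above about 35% based on untreated-well scatter, with enough replicates individually passing, limit read from the data; inconclusive = no rule stated though some were filed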;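 note: 0% = median of neutral control wells and 100% = median of positive control wells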
NIH3T3 tox 2 = NIH/3T3 (mouse) viability loss. shares compounds with T cruzi growth-1. NIH/3T3 viability, CellTiter-Glo ATP luminescence, 90 h. inhibition, % at 24.9 µM. 5,600 tested, 56% active;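 active = mean loss of cell viability signal at or above a set limit, and enough replicates individually reaching it; inconclusive = meets only the mean limit or only the replicate share; inactive = meets neither condition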;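 note: 0% = median of neutral control wells and 100% = median of positive control wells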
* hit, by the source's call; ? = inconclusive; . = no result shown.

SMILES	T cruzi growth-1	GASC1 inh	IDH1 mut inh	T cruzi growth-2	T cruzi growth-3	3T3 cytotox	NIH3T3 tox 2
CO[C@@H]1CN(C)C(=O)c2cc(NC(=O)C3CC3)ccc2OC[C@H](C)N(Cc2cc(F)ccc2F)C[C@H]1C	109*	-1	0	80	39	-2	-3
Cc1noc(C)c1S(=O)(=O)N(C)C[C@H]1OCCCC[C@H](C)Oc2ccc(NC(=O)Nc3cccc4ccccc34)cc2C(=O)N([C@@H](C)CO)C[C@@H]1C	100*	-3	3	109*	?	7	54*
CCN1[C@H](C(=O)N[C@H](C)c2ccccc2)[C@@H](CO)[C@@H]2Cn3c(ccc(-c4cccc(F)c4)c3=O)[C@@H]21	76	9	.	.	.	.	.
CO[C@@H]1CN(C)C(=O)c2cc(NC(=O)Nc3ccccc3F)ccc2OC[C@@H](C)N(Cc2ccccc2F)C[C@H]1C	52	2	0	.	.	.	.
C[C@@H]1CN([C@@H](C)CO)S(=O)(=O)c2ccc(C#CCN(C)C)cc2O[C@H]1CN(C)Cc1ccc(F)cc1	113*	2	0	?	91	51*	103*
C[C@@H]1CCCCO[C@H](CN(C)C(=O)Nc2ccc3c(c2)OCO3)[C@H](C)CN([C@@H](C)CO)C(=O)c2cc(NC(=O)NC3CCCCC3)ccc2O1	64	3	.	.	.	.	.
CCn1c(SCC(=O)Nc2ccc(Br)cc2Cl)nnc1-c1ccccc1	.	.	0	.	.	.	.
COc1ccccc1NC(=O)c1cc2ccccc2c(C=Nc2ccc(NC(C)=O)cc2)c1O	.	.	-1	.	.	.	.
COc1ccc(-c2ccc(CCC(=O)O)n2-c2ccc(N(C)C)cc2)cc1	.	.	0	.	.	.	.
C[C@H](CO)N1C[C@H](C)[C@H](CN(C)CC2CCCCC2)OCCCC[C@H](C)Oc2ccc(NC(=O)NC3CCCCC3)cc2C1=O	78	-2	.	.	.	.	.
O=C(Nc1ccccc1F)N1CCCCN2[C@@H](CO)[C@@H](c3ccc(/C=C/c4ccccc4)cc3)[C@@H]2C1	70	-2	.	.	.	.	.
Cc1noc(C)c1NC(=O)Nc1ccc2c(c1)CC(=O)N([C@@H](C)CO)C[C@@H](C)[C@H](CN(C)C(=O)Nc1ccc(C(F)(F)F)cc1)O2	26	2	0	.	.	.	.
O=C(O)Cc1ccc(NC(=O)c2cccnc2C(=O)O)cc1	.	.	1	.	.	.	.
Cc1ccc(S(=O)(=O)N(C)C[C@H]2OCCCC[C@H](C)Oc3ccc(NS(=O)(=O)c4cccs4)cc3C(=O)N([C@@H](C)CO)C[C@@H]2C)cc1	86	1	-2	.	.	.	.
C[C@H](CO)N1C[C@H](C)[C@H](CN(C)C(=O)Nc2ccc(F)cc2)OCCCC[C@H](C)Oc2ccc(NC(=O)Nc3ccc4c(c3)OCO4)cc2C1=O	94	-1	5	.	.	.	.
C[C@@H]1CCCCO[C@H](CN(C)S(=O)(=O)c2ccc(Cl)cc2)[C@@H](C)CN([C@H](C)CO)C(=O)c2cc(NC(=O)Nc3ccc(C(F)(F)F)cc3)ccc2O1	112*	-1	0	102*	108*	17	31*
O=C(CCCCCCC(=O)NN=C1CCCC1)NO	.	.	0	.	.	.	.
C[C@H]1CN([C@@H](C)CO)S(=O)(=O)c2ccc(-c3ccncc3)cc2O[C@H]1CN(C)Cc1ccc(Oc2ccccc2)cc1	124	-1	0	.	.	.	.
O=C(CSc1ccccn1)Nc1cccc(F)c1	.	.	-1	.	.	.	.
O=C(CCCN1C(=O)c2ccccc2C1=O)Nc1cccc(Cl)c1	.	.	0	.	.	.	.
O=C(Cn1nnc2ccccc21)c1ccc(Oc2ccc([N+](=O)[O-])cc2)cc1	.	.	2	.	.	.	.
CCS(=O)(=O)Nc1ccc2c(c1)C(=O)N(C)C[C@@H](OC)[C@@H](C)CN(Cc1ccccn1)[C@@H](C)CO2	.	1	.	.	.	.	.
CCC(=O)N1CC2(C1)[C@H](c1ccc(-c3ccc(C)cc3)cc1)[C@@H](CO)N2S(=O)(=O)CC	.	1	.	.	.	.	.
CC(C)CC#Cc1ccc2c(c1)O[C@H](CN(C)C(=O)C1CCCCC1)[C@H](C)CN([C@@H](C)CO)S2(=O)=O	112*	-1	1	102*	103*	29	104*
CC(C)C#Cc1cnc2c(c1)C(=O)N([C@@H](C)CO)C[C@@H](C)[C@H](CN(C)C(=O)Nc1cccc(F)c1)O2	95	-1	1	.	.	.	.
SMILES	T cruzi growth-1	GASC1 inh	IDH1 mut inh	T cruzi growth-2	T cruzi growth-3	3T3 cytotox	NIH3T3 tox 2
Cc1ccc(S(=O)(=O)N(C)C[C@@H]2Oc3c(NC(=O)Nc4cccc5ccccc45)cccc3C(=O)N([C@@H](C)CO)C[C@H]2C)cc1	110*	1	0	-8	-14	-9	-9
CN(C)C(=O)c1ccc(-c2ccc([C@@H]3[C@H]4CN(C(=O)C5CCC5)CCCCN4[C@H]3CO)cc2)cc1	101*	.	.	95*	44	33	38*
COc1cccc(C#Cc2ccc([C@@H]3[C@@H](CO)N(C(=O)C4CC4)[C@H]3C#N)cc2)c1	92	-2	.	.	.	.	.
O=C(NC1CCN(Cc2ccccc2)CC1)c1ccc(NS(=O)(=O)c2cccs2)cc1	.	.	0	.	.	.	.
C[C@H]1CN([C@@H](C)CO)S(=O)(=O)c2ccc(-c3ccncc3)cc2O[C@@H]1CN(C)Cc1ccccn1	117*	-2	.	103*	99*	33	86*
CC1OC(OC(=O)C2=CC3(O)CC(C)(C)CC34C(C)CCC24)C(O)C(O)C1O (stereo unspecified)	.	.	0	.	.	.	.
COc1ccc(N(C(C)C(=O)Nc2ccccc2Cl)S(C)(=O)=O)cc1 (stereo unspecified)	.	.	-1	.	.	.	.
CC(C)NC(=O)N(C)C[C@H]1Oc2cc(C#Cc3cccc(F)c3)ccc2S(=O)(=O)N([C@@H](C)CO)C[C@H]1C	100	-1	-1	.	.	.	.
CCc1cccc(C)c1NC(=O)CN(C)S(=O)(=O)c1ccccc1	.	.	-1	.	.	.	.
COc1cccc(S(=O)(=O)Nc2ccc3c(c2)C(=O)N(C)C[C@@H](OC)[C@@H](C)CN(Cc2ccccc2F)[C@@H](C)CO3)c1	.	2	0	.	.	.	.
Cc1ccc(N(CC(=O)Nc2ccc(F)c(Cl)c2)S(C)(=O)=O)cc1	.	.	0	.	.	.	.
C[C@@H]1CCCCO[C@H](CN(C)S(=O)(=O)c2cccs2)[C@H](C)CN([C@H](C)CO)C(=O)c2cc(NC(=O)Nc3ccccc3)ccc2O1	108*	1	1	107*	26	12	5
C[C@H](CO)N1C[C@H](C)[C@H](CN(C)Cc2cccnc2)Oc2cc(Br)ccc2S1(=O)=O	.	.	29	.	.	.	.
CN1C(=O)c2cc(NC(=O)c3cnccn3)ccc2OC[C@H]2O[C@@H](CC(=O)N[C@H]3CCN(Cc4ccccc4)C3)CC[C@H]21	114*	4	.	104*	103*	-9	-10
N#C[C@@H]1[C@H](c2ccc(-c3cccc(F)c3)cc2)[C@H](CO)N1C(=O)NC1CCCC1	97*	-1	.	109*	104*	17	27
C[C@H](CO)N1C[C@H](C)[C@@H](CN(C)Cc2ccncc2)Oc2cc(-c3ccccc3)ccc2S1(=O)=O	61	.	3	.	.	.	.
